Values after ≈ are worked out from the molar mass of the structure shown. Active and inactive are the calls of the source.

Drawing on ChEMBL document CHEMBL4477166, “18β-Glycyrrhetinic Acid Derivatives Possessing a Trihydroxylated A Ring Are Potent Gram-Positive Antibacterial Agents” (2016), this text covers MIC and Activity for 19 compounds.

Experiment [1] has as its system Bacillus subtilis. The experiment can be described thus: Antibacterial activity against Bacillus subtilis ATCC 6051 by microdilution assay. The class given is functional. An outline of the steps: (§1)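 Turbidimetric broth microdilution. Log-phase cells were washed and resuspended in broth (LB at 37 °C for B. subtilis and S. aureus; oat bran broth at 28 °C for S. scabies) and seeded at 1 × 10⁵ CFU/mL. Twofold serial dilutions were made with DMSO ≤1% (v/v). A620 was read, then plates were incubated with vigorous shaking. MIC was the lowest concentration with no apparent growth versus vehicle-only medium without cells. Run in triplicate.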

Experiment [2] deals with Pseudomonas aeruginosa. Briefly: Antibacterial activity against multi-drug resistant Pseudomonas aeruginosa at 100 uM measured after 5 to 6 hrs by microdilution assay. The class given is functional, organism-based. An outline of the steps:
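Log-phase cells seeded at 1 × 10⁵ CFU/mL. Single-dose screen at 100 μM, with DMSO cosolvent at most 1% v/v. Growth measured turbidimetrically at 620 nm, before and after incubation with vigorous shaking.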

The test system of experiment [3] is Staphylococcus aureus. The experiment can be described thus: Antibacterial activity against Staphylococcus aureus ATCC 25923 by microdilution assay. Format: functional. An outline of the steps:
as §1

Experiment [4] deals with Pseudomonas aeruginosa. The experiment can be described thus: Antibacterial activity against Pseudomonas aeruginosa at 100 uM measured after 5 to 6 hrs by microdilution assay. The class given is functional, organism-based. A general note: In broth dilution the organism is exposed to a series of concentrations in liquid medium.
Experiment [5] has as its system Staphylococcus aureus. The experiment can be described thus: Antibacterial activity against methicillin-resistant Staphylococcus aureus by microdilution assay. The class given is functional. In a few lines:
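Log-phase cells seeded at 1 × 10⁵ CFU/mL. Twofold serial dilutions made in broth with DMSO cosolvent, at most 1% v/v. Turbidity read at 620 nm before and after incubation with vigorous shaking. MIC is the lowest concentration with no apparent growth versus the medium-plus-vehicle control. Run in triplicate.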

In experiment [6] the test system is Streptomyces scabiei. Briefly: Antibacterial activity against Streptomyces scabiei CGMCC4.7610246 by microdilution assay. The class given is functional. In a few lines: as §1
For experiment [7], the system named is Escherichia coli. The experiment can be described thus: Antibacterial activity against Escherichia coli at 100 uM measured after 5 to 6 hrs by microdilution assay. Format: functional, organism-based.

Consider `CCCCCOC(=O)[C@@]1(C)CC[C@]2(C)CC[C@]3(C)C(=CC[C@@H]4[C@@]5(C)[C@@H](O)[C@H](O)[C@H](O)C(C)(C)[C@@H]5CC[C@]43C)[C@@H]2C1`, for which the MIC in experiment [1], in experiment [3], in experiment [5] and in experiment [6] was more than 50 µg/mL each time. Moreover, the outcome in experiment [2], in experiment [4] and in experiment [7] was inactive.
On to `CC1(C)[C@@H](O)[C@@H](O)[C@H](O)[C@]2(C)[C@H]3C(=O)C=C4[C@@H]5C[C@@](C)(C(=O)OCc6ccccc6[N+](=O)[O-])CC[C@]5(C)CC[C@@]4(C)[C@]3(C)CC[C@@H]12`, for which the MIC in experiment [1], in experiment [3], in experiment [5] and in experiment [6] was more than 50 µg/mL in each case. Further, the result in experiment [2], in experiment [4] and in experiment [7] was inactive.
On to `CCCCCCCCCCCCCCCOC(=O)[C@@]1(C)CC[C@]2(C)CC[C@]3(C)C(=CC[C@@H]4[C@@]5(C)[C@@H](O)[C@H](O)[C@H](O)C(C)(C)[C@@H]5CC[C@]43C)[C@@H]2C1`, for which the MIC in experiment [1], in experiment [3], in experiment [5] and in experiment [6] was more than 50 µg/mL in each case. The outcome in experiment [2], in experiment [4] and in experiment [7] was inactive.
As for `CC1(C)C(=O)[C@@H]2O[C@@H]2[C@]2(C)[C@H]3CC=C4[C@@H]5C[C@@](C)(C(=O)OCc6ccccc6)CC[C@]5(C)CC[C@@]4(C)[C@]3(C)CC[C@@H]12`, the MIC in experiment [1], in experiment [3], in experiment [5] and in experiment [6] was more than 50 µg/mL each time. Moreover, the result in experiment [2], in experiment [4] and in experiment [7] was inactive.
As for `CC1(C)[C@@H](O)[C@@H](O)[C@H](O)[C@]2(C)[C@H]3C(=O)C=C4[C@@H]5C[C@@](C)(C(=O)OCc6ccc(Cl)cc6)CC[C@]5(C)CC[C@@]4(C)[C@]3(C)CC[C@@H]12`, the MIC in experiment [1], in experiment [3], in experiment [5] and in experiment [6] was more than 50 µg/mL throughout. Also, the result in experiment [2], in experiment [4] and in experiment [7] was inactive.
Regarding `CC1(C)C(=O)CC[C@]2(C)[C@H]3CC=C4[C@@H]5C[C@@](C)(C(=O)OCc6ccccc6)CC[C@]5(C)CC[C@@]4(C)[C@]3(C)CC[C@@H]12`, the MIC in experiment [1], in experiment [3], in experiment [5] and in experiment [6] was more than 50 µg/mL throughout. Further, the result in experiment [2], in experiment [4] and in experiment [7] was inactive.
Take `CC1(C)[C@H](O)[C@@H](O)[C@H](O)[C@]2(C)[C@H]3C(=O)C=C4[C@@H]5C[C@@](C)(C(=O)OCc6ccccc6)CC[C@]5(C)CC[C@@]4(C)[C@]3(C)CC[C@@H]12`: the MIC in experiment [1] is more than 37.8 µg/mL; in experiment [3] it was more than 37.8 µg/mL; in experiment [5], 4 µg/mL (≈ 6.75 µM); in experiment [6], more than 37.8 µg/mL. For the same compound, the result in experiment [2], in experiment [4] and in experiment [7] was inactive.
On to `CC1(C)[C@@H](O)[C@@H](O)[C@H](O)[C@]2(C)[C@H]3C(=O)C=C4[C@@H]5C[C@@](C)(C(=O)OCc6ccccc6Cl)CC[C@]5(C)CC[C@@]4(C)[C@]3(C)CC[C@@H]12`, for which the MIC in experiment [1], in experiment [3], in experiment [5] and in experiment [6] was more than 50 µg/mL throughout. For the same compound, the result in experiment [2], in experiment [4] and in experiment [7] was inactive.
As for `CC1(C)[C@H](O)[C@@H](O)[C@H](O)[C@]2(C)[C@H]3C(=O)C=C4[C@@H]5C[C@@](C)(C(=O)O)CC[C@]5(C)CC[C@@]4(C)[C@]3(C)CC[C@@H]12`, the MIC in experiment [1], in experiment [3], in experiment [5] and in experiment [6] was more than 50 µg/mL each time. Besides, the outcome in experiment [2], in experiment [4] and in experiment [7] was inactive.
For `COC(=O)[C@@]1(C)CC[C@]2(C)CC[C@]3(C)C(=CC(=O)[C@@H]4[C@@]5(C)[C@@H](O)[C@H](O)[C@H](O)C(C)(C)[C@@H]5CC[C@]43C)[C@@H]2C1`, the MIC in experiment [1], in experiment [3], in experiment [5] and in experiment [6] was more than 50 µg/mL in each case. In addition, the result in experiment [2], in experiment [4] and in experiment [7] was inactive.
As for `CC(C)OC(=O)[C@@]1(C)CC[C@]2(C)CC[C@]3(C)C(=CC(=O)[C@@H]4[C@@]5(C)[C@@H](O)[C@H](O)[C@H](O)C(C)(C)[C@@H]5CC[C@]43C)[C@@H]2C1`, the MIC in experiment [1] was more than 34.8 µg/mL; in experiment [3], more than 34.8 µg/mL; in experiment [5], 8 µg/mL (≈ 14.7 µM); in experiment [6] it was more than 34.8 µg/mL. The outcome in experiment [2], in experiment [4] and in experiment [7] was inactive.
Take `CCCCCCCCCCCCCCCOC(=O)[C@@]1(C)CC[C@]2(C)CC[C@]3(C)C(=CC(=O)[C@@H]4[C@@]5(C)[C@@H](O)[C@H](O)[C@H](O)C(C)(C)[C@@H]5CC[C@]43C)[C@@H]2C1`: the MIC in experiment [1], in experiment [3], in experiment [5] and in experiment [6] was more than 50 µg/mL throughout. Further, the result in experiment [2], in experiment [4] and in experiment [7] was inactive.
Take `CCCCCOC(=O)[C@@]1(C)CC[C@]2(C)CC[C@]3(C)C(=CC(=O)[C@@H]4[C@@]5(C)[C@@H](O)[C@H](O)[C@H](O)C(C)(C)[C@@H]5CC[C@]43C)[C@@H]2C1`: the MIC in experiment [1], in experiment [3], in experiment [5] and in experiment [6] was more than 50 µg/mL throughout. The result in experiment [2], in experiment [4] and in experiment [7] was inactive.
In the case of `CC1(C)[C@@H](O)[C@@H](O)[C@H](O)[C@]2(C)[C@H]3C(=O)C=C4[C@@H]5C[C@@](C)(C(=O)OCc6ccccc6)CC[C@]5(C)CC[C@@]4(C)[C@]3(C)CC[C@@H]12`, the MIC was more than 37.8 µg/mL in experiment [1], more than 37.8 µg/mL in experiment [3], 4 µg/mL (≈ 6.75 µM) in experiment [5] and more than 37.8 µg/mL in experiment [6]. Further, the outcome in experiment [2], in experiment [4] and in experiment [7] was inactive.
As to `CC1(C)[C@@H](O)[C@@H](O)[C@H](O)[C@]2(C)[C@H]3CC=C4[C@@H]5C[C@@](C)(C(=O)OCc6ccccc6[N+](=O)[O-])CC[C@]5(C)CC[C@@]4(C)[C@]3(C)CC[C@@H]12`, the MIC in experiment [1], in experiment [3], in experiment [5] and in experiment [6] was more than 50 µg/mL in each case. In addition, the outcome in experiment [2], in experiment [4] and in experiment [7] was inactive.
As for `CC1(C)C(=O)C=C[C@]2(C)[C@H]3C(=O)C=C4[C@@H]5C[C@@](C)(C(=O)OCc6ccccc6)CC[C@]5(C)CC[C@@]4(C)[C@]3(C)CC[C@@H]12`, the MIC in experiment [1], in experiment [3], in experiment [5] and in experiment [6] was more than 50 µg/mL in each case. Further, the result in experiment [2], in experiment [4] and in experiment [7] was inactive.
Consider `CC(C)OC(=O)[C@@]1(C)CC[C@]2(C)CC[C@]3(C)C(=CC[C@@H]4[C@@]5(C)[C@@H](O)[C@H](O)[C@H](O)C(C)(C)[C@@H]5CC[C@]43C)[C@@H]2C1`, for which the MIC in experiment [1] is more than 33.9 µg/mL; in experiment [3], 8.4 µg/mL (≈ 15.8 µM); in experiment [5], 2 µg/mL (≈ 3.77 µM); in experiment [6], 4.2 µg/mL (≈ 7.91 µM). Further, the outcome in experiment [2], in experiment [4] and in experiment [7] was inactive.
For `CC1(C)[C@H](O)[C@@H]2O[C@@H]2[C@]2(C)[C@H]3CC=C4[C@@H]5C[C@@](C)(C(=O)OCc6ccccc6)CC[C@]5(C)CC[C@@]4(C)[C@]3(C)CC[C@@H]12`, the MIC in experiment [1], in experiment [3], in experiment [5] and in experiment [6] was more than 50 µg/mL in each case. Further, the outcome in experiment [2], in experiment [4] and in experiment [7] was inactive.
`CC1(C)[C@@H](O)[C@@H](O)[C@H](O)[C@]2(C)[C@H]3C(=O)C=C4[C@@H]5C[C@@](C)(C(=O)OCc6ccc([N+](=O)[O-])cc6)CC[C@]5(C)CC[C@@]4(C)[C@]3(C)CC[C@@H]12`: the MIC in experiment [1], in experiment [3], in experiment [5] and in experiment [6] was more than 50 µg/mL each time. Besides, the outcome in experiment [2], in experiment [4] and in experiment [7] was inactive.

A word on the MIC: it is the smallest concentration in the dilution series that meets the test's criterion for growth inhibition.
